According to ChEMBL document CHEMBL2311514, “Further exploration of M₁ allosteric agonists: subtle structural changes abolish M₁ allosteric agonism and result in pan-mAChR orthosteric antagonism” (Bioorg Med Chem Lett, 2013):
Substitutions are numbered along the chain they refer to. Active and inactive are the calls of the source. The rule behind the calls is not given here.

Key:
[1] = target: T1, Muscarinic acetylcholine receptor M1 (Rattus norvegicus) (UniProt P08482); experiment: (§1) Antagonist activity at rat muscarinic M1 receptor expressed in CHO cells assessed as inhibition of Ach-induced calcium response; format: functional, cell-based
T1 sequence (whole entry): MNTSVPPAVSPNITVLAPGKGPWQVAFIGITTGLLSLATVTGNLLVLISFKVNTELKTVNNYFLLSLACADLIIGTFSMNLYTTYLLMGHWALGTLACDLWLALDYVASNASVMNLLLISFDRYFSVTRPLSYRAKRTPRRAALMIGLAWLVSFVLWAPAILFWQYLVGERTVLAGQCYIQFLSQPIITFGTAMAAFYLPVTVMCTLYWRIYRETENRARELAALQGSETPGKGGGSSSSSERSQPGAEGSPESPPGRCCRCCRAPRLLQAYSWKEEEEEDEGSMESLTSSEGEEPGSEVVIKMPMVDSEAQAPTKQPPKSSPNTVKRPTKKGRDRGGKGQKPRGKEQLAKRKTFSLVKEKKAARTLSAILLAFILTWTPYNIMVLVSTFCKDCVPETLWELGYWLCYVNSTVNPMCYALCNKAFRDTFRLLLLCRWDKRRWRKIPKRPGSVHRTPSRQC

[2] = target: T2, Muscarinic acetylcholine receptor M1 (Rattus norvegicus, UniProt P08482); experiment: as §1; format: functional, cell-based
T2 sequence (P08482 whole entry): T1 sequence (whole entry)

[3] = target: T3, Muscarinic acetylcholine receptor M5 (Rattus norvegicus, UniProt P08911); experiment: (§2) Antagonist activity at rat muscarinic M5 receptor expressed in CHO cells assessed as inhibition of Ach-induced calcium response; format: functional, cell-based
T3 sequence (P08911 whole entry): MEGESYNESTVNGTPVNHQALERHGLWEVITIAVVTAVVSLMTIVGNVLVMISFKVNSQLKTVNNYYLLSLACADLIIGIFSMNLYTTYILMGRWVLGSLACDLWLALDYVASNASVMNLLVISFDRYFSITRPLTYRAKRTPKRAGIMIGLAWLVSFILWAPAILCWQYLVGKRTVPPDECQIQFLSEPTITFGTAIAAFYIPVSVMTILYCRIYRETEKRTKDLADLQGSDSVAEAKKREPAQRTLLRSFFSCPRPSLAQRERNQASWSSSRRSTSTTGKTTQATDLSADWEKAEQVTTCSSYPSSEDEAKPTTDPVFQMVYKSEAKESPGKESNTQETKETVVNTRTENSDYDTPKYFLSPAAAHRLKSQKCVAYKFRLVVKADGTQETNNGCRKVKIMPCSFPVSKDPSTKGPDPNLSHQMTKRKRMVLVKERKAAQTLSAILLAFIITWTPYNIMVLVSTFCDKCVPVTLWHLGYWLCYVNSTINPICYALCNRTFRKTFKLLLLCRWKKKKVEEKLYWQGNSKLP

[4] = target: T4, Muscarinic acetylcholine receptor M4 (Rattus norvegicus, UniProt P08485); experiment: (§3) Antagonist activity at rat muscarinic M4 receptor expressed in CHO cells assessed as inhibition of Ach-induced calcium response; format: functional, cell-based
T4 sequence (P08485 whole entry): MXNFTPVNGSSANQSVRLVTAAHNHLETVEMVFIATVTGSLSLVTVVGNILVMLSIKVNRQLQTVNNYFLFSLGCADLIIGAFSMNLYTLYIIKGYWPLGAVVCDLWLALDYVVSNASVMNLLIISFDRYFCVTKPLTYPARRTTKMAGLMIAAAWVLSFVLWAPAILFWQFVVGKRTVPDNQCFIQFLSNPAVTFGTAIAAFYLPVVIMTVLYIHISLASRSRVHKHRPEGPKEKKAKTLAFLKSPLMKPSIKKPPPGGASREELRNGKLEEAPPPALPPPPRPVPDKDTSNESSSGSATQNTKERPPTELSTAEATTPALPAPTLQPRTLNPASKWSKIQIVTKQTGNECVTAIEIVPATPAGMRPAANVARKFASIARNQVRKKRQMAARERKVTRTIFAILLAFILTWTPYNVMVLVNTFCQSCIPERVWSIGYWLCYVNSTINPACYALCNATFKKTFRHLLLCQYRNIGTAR

[5] = target: T5, Muscarinic acetylcholine receptor M3 (Rattus norvegicus, UniProt P08483); experiment: (§4) Antagonist activity at rat muscarinic M3 receptor expressed in CHO cells assessed as inhibition of Ach-induced calcium response; format: functional, cell-based
T5 sequence (P08483 whole entry): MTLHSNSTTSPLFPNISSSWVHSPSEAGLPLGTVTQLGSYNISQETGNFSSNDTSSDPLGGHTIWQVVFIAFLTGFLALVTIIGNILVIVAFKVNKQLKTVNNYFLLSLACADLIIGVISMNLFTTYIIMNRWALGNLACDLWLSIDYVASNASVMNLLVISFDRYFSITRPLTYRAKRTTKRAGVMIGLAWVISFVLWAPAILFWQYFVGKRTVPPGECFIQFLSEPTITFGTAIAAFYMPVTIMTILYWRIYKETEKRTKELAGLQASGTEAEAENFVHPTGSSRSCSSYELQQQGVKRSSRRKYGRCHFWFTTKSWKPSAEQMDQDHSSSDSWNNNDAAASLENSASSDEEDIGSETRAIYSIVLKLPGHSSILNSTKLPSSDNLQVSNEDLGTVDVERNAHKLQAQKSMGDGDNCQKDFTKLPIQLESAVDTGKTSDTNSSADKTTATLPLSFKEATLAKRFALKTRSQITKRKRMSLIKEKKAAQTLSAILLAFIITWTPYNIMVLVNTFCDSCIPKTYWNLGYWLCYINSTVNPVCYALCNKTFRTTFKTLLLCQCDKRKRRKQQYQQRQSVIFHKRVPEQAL

[6] = target: T6, Muscarinic acetylcholine receptor M2 (Rattus norvegicus, UniProt P10980); experiment: (§5) Antagonist activity at rat muscarinic M2 receptor expressed in CHO cells assessed as inhibition of Ach-induced calcium response; format: functional, cell-based
T6 sequence (P10980 whole entry): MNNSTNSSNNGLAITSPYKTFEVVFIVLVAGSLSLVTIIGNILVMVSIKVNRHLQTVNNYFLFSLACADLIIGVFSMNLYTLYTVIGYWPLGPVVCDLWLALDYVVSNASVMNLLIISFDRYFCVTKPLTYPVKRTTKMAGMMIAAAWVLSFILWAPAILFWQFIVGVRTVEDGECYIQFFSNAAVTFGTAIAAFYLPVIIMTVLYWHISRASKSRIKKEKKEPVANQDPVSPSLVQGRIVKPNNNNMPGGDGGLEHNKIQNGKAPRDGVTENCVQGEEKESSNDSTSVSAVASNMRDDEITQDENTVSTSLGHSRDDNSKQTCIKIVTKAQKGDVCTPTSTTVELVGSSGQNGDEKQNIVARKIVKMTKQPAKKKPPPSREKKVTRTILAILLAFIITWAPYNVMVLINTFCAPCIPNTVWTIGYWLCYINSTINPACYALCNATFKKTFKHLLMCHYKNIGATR

[7] = target: T1, Muscarinic acetylcholine receptor M1 (Rattus norvegicus); experiment: Partial agonist activity at rat muscarinic M1 receptor expressed in CHO cells calcium response relative to acetylcholine; format: functional, cell-based
Method in brief: (§6)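 Run in agonist mode as concentration-response curves on rat M1–M5 receptors. EC50 and pEC50 were taken from the curves. Efficacy was expressed as a percentage of the maximal acetylcholine response.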

[8] = target: T2, Muscarinic acetylcholine receptor M1; experiment: (§7) Partial agonist activity at rat muscarinic M1 receptor expressed in CHO cells calcium response; format: functional, cell-based; method in brief: as §6
[9] = target: T1, Muscarinic acetylcholine receptor M1 (Rattus norvegicus); experiment: Orthosteric antagonist activity at rat muscarinic M1 receptor expressed in CHO cells using [3HNMS] at 50 uM by dissociation kinetic studies; format: cell-based
[10] = target: T2, Muscarinic acetylcholine receptor M1; experiment: Displacement of [3H]NMS from rat muscarinic M1 receptor expressed in CHO cells after 3 hrs; format: cell-based
[11] = target: T7, Muscarinic acetylcholine receptor M1 (Homo sapiens) (UniProt P11229); experiment: Antagonist activity at human muscarinic M1 receptor expressed in CHO cells assessed as inhibition of acetylcholine-induced calcium response; format: functional, cell-based
T7 sequence (whole entry): T1 sequence (whole entry) with V5A, S254T, S309P, K320R, G337A, V413I

[12] = target: T8, Muscarinic acetylcholine receptor M5 (Homo sapiens) (UniProt P08912); experiment: (§8) Antagonist activity at human muscarinic M5 receptor expressed in CHO cells assessed as inhibition of Ach-induced calcium response; format: functional, cell-based
T8 sequence (whole entry): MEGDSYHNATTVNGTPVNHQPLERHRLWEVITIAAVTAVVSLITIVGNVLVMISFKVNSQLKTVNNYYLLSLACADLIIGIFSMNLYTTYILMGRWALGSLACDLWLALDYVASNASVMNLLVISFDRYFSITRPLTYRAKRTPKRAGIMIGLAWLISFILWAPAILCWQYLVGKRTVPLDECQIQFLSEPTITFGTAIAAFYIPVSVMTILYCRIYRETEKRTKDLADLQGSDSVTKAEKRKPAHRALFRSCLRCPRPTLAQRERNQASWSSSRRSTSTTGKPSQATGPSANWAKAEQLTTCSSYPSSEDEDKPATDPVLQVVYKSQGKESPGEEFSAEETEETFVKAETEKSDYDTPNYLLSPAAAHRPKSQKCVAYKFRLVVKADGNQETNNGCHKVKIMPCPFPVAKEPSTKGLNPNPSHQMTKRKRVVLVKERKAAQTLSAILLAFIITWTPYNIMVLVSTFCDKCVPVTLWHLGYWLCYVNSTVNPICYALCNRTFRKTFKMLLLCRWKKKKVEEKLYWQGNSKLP

[13] = target: T9, Muscarinic acetylcholine receptor M2 (Homo sapiens) (UniProt P08172); experiment: (§9) Antagonist activity at human muscarinic M2 receptor expressed in CHO cells assessed as inhibition of Ach-induced calcium response; format: functional, cell-based
T9 sequence (whole entry): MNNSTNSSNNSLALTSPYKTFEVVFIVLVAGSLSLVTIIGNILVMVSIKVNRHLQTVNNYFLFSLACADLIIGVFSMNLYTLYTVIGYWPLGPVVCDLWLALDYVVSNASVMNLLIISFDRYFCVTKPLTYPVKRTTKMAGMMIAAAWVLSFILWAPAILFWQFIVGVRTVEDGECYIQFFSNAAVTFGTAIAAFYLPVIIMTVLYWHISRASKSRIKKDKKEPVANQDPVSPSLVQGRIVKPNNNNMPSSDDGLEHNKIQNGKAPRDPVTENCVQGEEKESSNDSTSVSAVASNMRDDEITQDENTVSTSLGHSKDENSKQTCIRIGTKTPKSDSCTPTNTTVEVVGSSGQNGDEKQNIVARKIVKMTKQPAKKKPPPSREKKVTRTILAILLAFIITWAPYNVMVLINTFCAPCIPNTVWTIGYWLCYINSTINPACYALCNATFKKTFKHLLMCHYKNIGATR

[14] = target: T1, Muscarinic acetylcholine receptor M1 (Rattus norvegicus); experiment: as §7; format: functional, cell-based; method in brief: as §6
[15] = target: T10, Muscarinic acetylcholine receptor M5 (Homo sapiens, UniProt P08912); experiment: as §8; format: functional, cell-based
T10 sequence (P08912 whole entry): T8 sequence (whole entry)

[16] = target: T11, Muscarinic acetylcholine receptor M2 (Homo sapiens, UniProt P08172); experiment: as §9; format: functional, cell-based
T11 sequence (P08172 whole entry): T9 sequence (whole entry)

[17] = target: T10, Muscarinic acetylcholine receptor M5; experiment: Partial agonist activity at human muscarinic M5 receptor expressed in CHO cells calcium response; format: functional, cell-based
[18] = target: T11, Muscarinic acetylcholine receptor M2; experiment: Partial agonist activity at human muscarinic M2 receptor expressed in CHO cells calcium response; format: functional, cell-based
[19] = target: T5, Muscarinic acetylcholine receptor M3; experiment: Partial agonist activity at rat muscarinic M3 receptor expressed in CHO cells calcium response; format: functional, cell-based; method in brief: as §6
[20] = target: T6, Muscarinic acetylcholine receptor M2; experiment: Partial agonist activity at rat muscarinic M2 receptor expressed in CHO cells calcium response; format: functional, cell-based; method in brief: as §6
[21] = target: T12, Muscarinic acetylcholine receptor M5 (Rattus norvegicus) (UniProt P08911); experiment: as §2; format: functional, cell-based
T12 sequence (whole entry): T3 sequence (P08911 whole entry)

[22] = target: T13, Muscarinic acetylcholine receptor M4 (Rattus norvegicus) (UniProt P08485); experiment: as §3; format: functional, cell-based
T13 sequence (whole entry): T4 sequence (P08485 whole entry)

[23] = target: Muscarinic acetylcholine receptor M3 (Rattus norvegicus) (UniProt P08483); experiment: as §4; format: functional, cell-based
Muscarinic acetylcholine receptor M3 (Rattus norvegicus), sequence (P08483 whole entry, looked up): as the sequence (P08483 whole entry) above

[24] = target: T14, Muscarinic acetylcholine receptor M2 (Rattus norvegicus) (UniProt P10980); experiment: as §5; format: functional, cell-based
T14 sequence (whole entry): T6 sequence (P10980 whole entry)

CCOC(=O)N1CCC(N2CCC[C@@H](NC(=O)c3ccc(C(F)(F)F)nc3)C2)CC1
Imax [1]: 2.7%
IC50 ([2]; read-out: pIC50 (converted)): 3.16 µM
IC50 ([3]; read-out: IC50): > 10 µM
IC50 [4]: > 10 µM
IC50 ([5]; read-out: IC50): > 10 µM
IC50 ([6]; read-out: pIC50 (converted)): 1.07 µM

CCOC(=O)N1CCC(N2CCC[C@@H](NC(=O)c3cccc(Br)c3)C2)CC1
Imax [7]: 37.4%
EC50 [8]: 2 µM

Cc1ccccc1CN1CCC(N2CCC(n3c(=O)[nH]c4ccccc43)C(F)C2)CC1 (centres undefined)
Activity [9]: Active
Ki [10]: 1.35 µM
inhibition [11]: Active
Imax [1]: 13.6%
IC50 ([2]; read-out: IC50): 4.9 µM
inhibition [12]: Active
inhibition [13]: Active
IC50 ([3]; cho, read-out: IC50): > 10 µM
IC50 ([3]; read-out: pIC50 (converted)): > 10 µM
IC50 [4]: 5.2 µM
IC50 ([5]; cho, read-out: IC50): > 10 µM
IC50 ([5]; read-out: pIC50 (converted)): > 10 µM
IC50 ([6]; cho, read-out: IC50): > 10 µM
IC50 ([6]; read-out: pIC50 (converted)): > 10 µM
Activity [14]: inactive

CCOC(=O)N1CCC(N2CCC[C@@H](NC(=O)c3cc(Br)cc(Br)c3)C2)CC1
Imax [1]: 0.4%
IC50 ([2]; read-out: pIC50 (converted)): 3.39 µM

Cc1ccccc1CN1CCC(N2CCC(n3c(=O)[nH]c4ccccc43)CC2)CC1
IC50 [15]: 4.9 µM
IC50 [16]: 3.5 µM
EC50 [17]: > 30 µM
EC50 [18]: > 30 µM
IC50 ([3]; read-out: IC50): 3.97 µM
IC50 ([5]; read-out: IC50): 5.48 µM
IC50 ([6]; read-out: IC50): 1.29 µM
EC50 [19]: > 30 µM
EC50 [20]: > 30 µM
Imax [7]: 69.3%

CCOC(=O)N1CCC(N[C@H]2CCCN(C(=O)c3ccccc3)C2)CC1
Imax [1]: 3%
IC50 ([2]; read-out: IC50): 0.273 µM
IC50 ([2]; read-out: pIC50 (converted)): 0.479 µM
inhibition [21]: Active
inhibition [22]: Active
inhibition [23]: Active
inhibition [24]: Active

Cc1ccccc1CN1CCC(N2CC3CC(n4c(=O)[nH]c5ccccc54)CC3C2)CC1 (centres undefined)
Imax [1]: -1.07%
IC50 ([2]; read-out: IC50): 6.4 µM
IC50 ([3]; read-out: IC50): > 10 µM
IC50 [4]: > 10 µM
IC50 ([5]; read-out: IC50): > 10 µM
IC50 ([6]; read-out: IC50): > 10 µM
Activity [14]: inactive
